Experimental data as given in ChEMBL document CHEMBL4138318, “Discovery of 5-Cyano-6-phenylpyrimidin Derivatives Containing an Acylurea Moiety as Orally Bioavailable Reversal Agents against P-Glycoprotein-Mediated Mutidrug Resistance” (J Med Chem, 2018).

What was measured:
[1] = target: ATP-dependent translocase ABCB1 (Homo sapiens, UniProt P08183); assay: Inhibition of ABCB1 in human SW620/AD300 cells assessed as potentiation of paclitaxel-induced cytotoxicity by measuring fold reduction in paclitaxel IC50 at 2 uM after 72 hrs by MTT assay relative to paclitaxel alone; assay type: cell-based
How it was run: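 SW620/AD300 cells (~5×10^3/well) treated with graded paclitaxel with or without modulator (2 µM, or 0.5-2 µM in dose series; 0.1% DMSO solvent control) for 72 h; MTT (5 mg/mL stock) added 4 h, absorbance 490 nm. IC50 as mean ± SD of three independent runs; reversal fold = paclitaxel IC50 without/with modulator.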

[2] = Cytotoxicity against human SW620 cells assessed as survival at 2 uM after 72 hrs by MTT assay relative to control; assay type: cell-based, SW-620; conditions: read-out: Survival
[3] = Cytotoxicity against human SW620/AD300 cells assessed as survival at 2 uM after 72 hrs by MTT assay relative to control; assay type: cell-based; conditions: read-out: Survival

Sequence of ATP-dependent translocase ABCB1 (P08183 whole entry): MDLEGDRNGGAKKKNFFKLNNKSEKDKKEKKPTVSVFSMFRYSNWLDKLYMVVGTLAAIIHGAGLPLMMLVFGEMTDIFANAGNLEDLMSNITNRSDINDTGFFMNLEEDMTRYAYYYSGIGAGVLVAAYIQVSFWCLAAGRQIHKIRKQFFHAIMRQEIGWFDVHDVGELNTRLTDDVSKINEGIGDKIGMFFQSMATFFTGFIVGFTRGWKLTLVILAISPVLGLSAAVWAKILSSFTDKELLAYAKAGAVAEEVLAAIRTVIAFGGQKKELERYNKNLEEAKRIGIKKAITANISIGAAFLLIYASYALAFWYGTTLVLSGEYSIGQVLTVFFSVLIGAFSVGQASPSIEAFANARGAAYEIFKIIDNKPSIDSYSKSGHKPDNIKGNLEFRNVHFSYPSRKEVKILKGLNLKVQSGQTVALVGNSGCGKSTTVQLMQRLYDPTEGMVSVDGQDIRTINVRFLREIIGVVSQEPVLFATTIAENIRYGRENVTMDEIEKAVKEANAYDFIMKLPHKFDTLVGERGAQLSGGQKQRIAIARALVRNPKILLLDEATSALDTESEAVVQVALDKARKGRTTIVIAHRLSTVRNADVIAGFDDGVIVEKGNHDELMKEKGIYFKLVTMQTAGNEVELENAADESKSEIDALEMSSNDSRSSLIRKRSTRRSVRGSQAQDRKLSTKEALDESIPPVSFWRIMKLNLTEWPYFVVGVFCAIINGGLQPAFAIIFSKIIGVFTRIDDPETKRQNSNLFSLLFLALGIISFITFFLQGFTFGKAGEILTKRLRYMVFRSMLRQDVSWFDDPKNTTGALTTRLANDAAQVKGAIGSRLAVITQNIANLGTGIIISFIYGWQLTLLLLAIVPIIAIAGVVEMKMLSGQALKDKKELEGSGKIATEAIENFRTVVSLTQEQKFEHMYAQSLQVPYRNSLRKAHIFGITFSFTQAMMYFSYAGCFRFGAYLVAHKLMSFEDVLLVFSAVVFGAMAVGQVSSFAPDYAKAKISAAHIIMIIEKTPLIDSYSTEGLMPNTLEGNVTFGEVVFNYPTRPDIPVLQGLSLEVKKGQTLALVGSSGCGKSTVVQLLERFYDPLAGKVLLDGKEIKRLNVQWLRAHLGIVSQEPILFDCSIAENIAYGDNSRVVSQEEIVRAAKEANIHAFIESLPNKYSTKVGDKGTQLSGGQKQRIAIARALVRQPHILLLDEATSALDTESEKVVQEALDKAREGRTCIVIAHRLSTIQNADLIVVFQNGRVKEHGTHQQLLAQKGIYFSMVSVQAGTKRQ

Row | Compound | fold change (FC) [1] | viability at 72 h, 2 µM [2] [%] | viability at 72 h, 2 µM [3] [%]
1 | CC(C)c1ccc(-c2nc(SCc3cn(CC(=O)NC(=O)Nc4ccccn4)nn3)nc(Nc3ccccc3O)c2C#N)cc1 | 13.64 | > 90 | > 90
2 | COc1ccccc1Nc1nc(SCC(=O)NC(=O)Nc2ccccn2)nc(-c2cc(OC)c(OC)c(OC)c2)c1C#N | 8.67 | > 90 | > 90
3 | COc1cc(-c2nc(SCC(=O)Nc3ccccn3)nc(Nc3cccc(Cl)c3)c2C#N)cc(OC)c1OC | 5.51 | > 90 | > 90
4 | Cc1ccc(-c2nc(SCC(=O)NC(=O)Nc3ccccn3)nc(Nc3cccc(C(F)(F)F)c3)c2C#N)cc1 | 6.06 | > 90 | > 90
5 | Cc1ccc(Nc2nc(SCc3cn(Cc4ccccc4Cl)nn3)nc(-c3ccc(C(C)C)cc3)c2C#N)cc1 | 46 |  | 
6 | Cc1ccc(Nc2nc(SCC(=O)NC(=O)Nc3ccccn3)nc(-c3ccc(C(C)C)cc3)c2C#N)cc1 | 1.64 | > 90 | > 90
7 | COc1cc(-c2nc(SCC(=O)NC(=O)Nc3ccccn3)nc(Nc3ccccc3Cl)c2C#N)cc(OC)c1OC | 38.05 | > 90 | > 90
8 | COc1cc(-c2nc(SCC(=O)NC(=O)Nc3ccccc3)nc(Nc3ccc(C(C)C)cc3)c2C#N)cc(OC)c1OC | 25.07 | > 90 | > 90
9 | Cc1ccc(-c2nc(SCc3cn(CC(=O)NC(=O)Nc4ccccn4)nn3)nc(Nc3cccc(Cl)c3)c2C#N)cc1 | 13.42 | > 90 | > 90
10 | CC(C)c1ccc(-c2nc(SCc3cn(CC(=O)NC(=O)Nc4ccccn4)nn3)nc(Nc3ccccc3)c2C#N)cc1 | 1.65 | > 90 | > 90
11 | COc1cc(-c2nc(SCC(=O)NC(=O)Nc3ccccn3)nc(Nc3cccc(C(F)(F)F)c3)c2C#N)cc(OC)c1OC | 58.14 | > 90 | > 90
12 | N#Cc1c(Nc2ccc(Cl)cc2)nc(SCC(=O)NC(=O)Nc2ccccn2)nc1-c1ccc(Cl)cc1 | 2.32 | > 90 | > 90
13 | N#Cc1c(Nc2cccc(C(F)(F)F)c2)nc(SCc2cn(CC(=O)NC(=O)Nc3ccccn3)nn2)nc1-c1ccc(Br)cc1 | 2.4 | > 90 | > 90
14 | Cc1ccc(-c2nc(SCc3cn(CC(=O)NC(=O)Nc4ccccn4)nn3)nc(Nc3ccc(C(C)C)cc3)c2C#N)cc1 | 1.18 | > 90 | > 90
15 | N#Cc1c(Nc2ccc(Cl)cc2)nc(SCC(=O)NC(=O)Nc2ccccn2)nc1-c1ccc(F)c(F)c1 | 3.5 | > 90 | > 90
16 | CC(C)c1ccc(Nc2nc(SCc3cn(CC(=O)NC(=O)Nc4ccccn4)nn3)nc(-c3ccc(Br)cc3)c2C#N)cc1 | 1.7 | > 90 | > 90
17 | CC(C)c1ccc(-c2nc(SCc3cn(CC(=O)NC(=O)Nc4ccccn4)nn3)nc(Nc3cccc([N+](=O)[O-])c3)c2C#N)cc1 | 2.99 | > 90 | > 90
18 | Cc1ccccc1Nc1nc(SCc2cn(Cc3ccc(Cl)cc3)nn2)nc(-c2ccccc2)c1C#N | 116 |  | 
19 | CC(C)c1ccc(-c2nc(SCc3cn(CC(=O)NC(=O)Nc4ccccn4)nn3)nc(Nc3cccc(Cl)c3)c2C#N)cc1 | 2.71 | > 90 | > 90
20 | N#Cc1c(Nc2cccc(Cl)c2)nc(SCC(=O)NC(=O)Nc2ccccn2)nc1-c1ccc(F)c(F)c1 | 4.37 | > 90 | > 90
21 | COc1ccccc1Nc1nc(SCc2cn(CC(=O)NC(=O)Nc3ccccn3)nn2)nc(-c2ccc(C)cc2)c1C#N | 10.71 | > 90 | > 90
22 | CC(C)c1ccc(-c2nc(SCc3cn(CC(=O)NC(=O)Nc4ccccn4)nn3)nc(Nc3ccc(F)cc3)c2C#N)cc1 | 2.11 | > 90 | > 90
23 | Cc1cccc(Nc2nc(SCC(=O)NC(=O)Nc3ccccn3)nc(-c3ccc(C(C)C)cc3)c2C#N)c1 | 2.62 | > 90 | > 90
24 | COc1ccccc1Nc1nc(SCC(=O)NC(=O)Nc2ccccc2)nc(-c2cc(OC)c(OC)c(OC)c2)c1C#N | 3.66 | > 90 | > 90
